Experimental data as given in ChEMBL document CHEMBL3297674, “Structure-activity relationships of 2'-modified-4'-selenoarabinofuranosyl-pyrimidines as anticancer agents” (Eur J Med Chem, 2014).

What was measured:
A549 = experiment: Cytotoxicity against human A549 cells by SRB assay; assay type: functional, cell-based
Summary of the method: (§1)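 Cytotoxicity measured in human cancer cell lines (colon HCT116, lung A549, stomach SNU638, breast T47D, prostate PC-3, leukemia K562) by sulforhodamine B protein staining.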

K562 = experiment: Cytotoxicity against human K562 cells by SRB assay; assay type: functional, cell-based; summary of the method: as §1
PC-3 [1] = experiment: Cytotoxicity against human PC3 cells by SRB assay; assay type: functional, cell-based; summary of the method: as §1
T47D = experiment: Cytotoxicity against human T47D cells by SRB assay; assay type: functional, cell-based; summary of the method: as §1
HCT-116 = experiment: Cytotoxicity against human HCT116 cells by SRB assay; assay type: functional, cell-based; summary of the method: as §1
[2] = Cytotoxicity against human SNU638 cells by SRB assay; assay type: functional, cell-based; conditions: SNU-638; summary of the method: as §1
PC-3 [3] = experiment: Drug metabolism in human PC3 cells assessed as formation of mono, di, or triphosphate at 50 uM after 24 hrs by HPLC-MS analysis; assay type: ADME, cell-based; conditions: pc-3, 24 h
Summary of the method: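 PC-3 cells seeded at 5×10^5 per 100 mm dish, grown 24 h, then exposed to 50 µM compound for 24 h. Cells washed with DPBS and extracted in methanol/chloroform with three liquid N₂ freeze–sonication cycles. Water/chloroform phase split at 22,000 g, 4 °C. Dried upper layer analysed by HILIC (ZIC-pHILIC, 10 mM ammonium carbonate/acetonitrile gradient, 35 °C) with ESI ion-trap MS.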

Compound	IC50 (A549)	IC50 (K562)	IC50 (PC-3 [1])	IC50 (T47D)	IC50 (HCT-116)	IC50 [2]	Drug metabolism (PC-3 [3])
O=c1[nH]c(=O)n(C2[Se][C@H](CO)[C@@H](O)[C@@H]2O)cc1F (stereo partly drawn)	55.2 µM	> 100 µM	66.3 µM	67.4 µM	56.8 µM	60.1 µM	
[N-]=[N+]=N[C@@H]1C(n2ccc(=O)[nH]c2=O)[Se][C@H](CO)[C@H]1O (stereo partly drawn)	> 100 µM	> 100 µM	> 100 µM	> 100 µM	> 100 µM	> 100 µM	
[N-]=[N+]=N[C@@H]1C(n2cc(F)c(=O)[nH]c2=O)[Se][C@H](CO)[C@H]1O (single isomer, unassigned; (+))	> 100 µM	> 100 µM	> 100 µM	> 100 µM	> 100 µM	> 100 µM	
O=c1[nH]c(=O)n(C2[Se][C@H](CO)[C@@H](O)[C@@H]2F)cc1F (stereo partly drawn)	54.2 µM	78.5 µM	43.1 µM	51.1 µM	40.1 µM	50.1 µM	
Cc1cn(C2[Se][C@H](CO)[C@@H](O)[C@@H]2F)c(=O)[nH]c1=O (stereo partly drawn)	76.4 µM	76.3 µM	88 µM	65.3 µM	85.2 µM	77.2 µM	
Nc1ccn(C2[Se][C@H](CO)[C@@H](O)[C@@H]2O)c(=O)n1 (stereo partly drawn)	8.83 µM	86.6 µM	4.54 µM	8.91 µM	7.13 µM	4.72 µM	
O=c1[nH]c(=O)n(C2[Se][C@H](CO)[C@@H](O)[C@@H]2F)cc1I (stereo partly drawn)	> 100 µM	> 100 µM	> 100 µM	> 100 µM	> 100 µM	> 100 µM	
Nc1ccn(C2[Se][C@H](CO)[C@@H](O)[C@@H]2F)c(=O)n1 (stereo partly drawn)	0.47 µM	0.63 µM	0.58 µM	0.79 µM	1.1 µM	0.14 µM	metabolite_notdetected
[N-]=[N+]=N[C@@H]1C(n2cc(Br)c(=O)[nH]c2=O)[Se][C@H](CO)[C@H]1O (single isomer, unassigned; (-))	> 100 µM	> 100 µM	> 100 µM	> 100 µM	> 100 µM	> 100 µM	
[N-]=[N+]=N[C@@H]1C(n2cc(Cl)c(=O)[nH]c2=O)[Se][C@H](CO)[C@H]1O (stereo partly drawn)	> 100 µM	> 100 µM	> 100 µM	> 100 µM	> 100 µM	> 100 µM	
O=c1ccn(C2[Se][C@H](CO)[C@@H](O)[C@@H]2F)c(=O)[nH]1 (single isomer, unassigned; (-))	> 100 µM	> 100 µM	> 100 µM	> 100 µM	> 100 µM	> 100 µM	
[N-]=[N+]=N[C@@H]1C(n2cc(I)c(=O)[nH]c2=O)[Se][C@H](CO)[C@H]1O (stereo partly drawn)	> 100 µM	> 100 µM	> 100 µM	> 100 µM	> 100 µM	> 100 µM	
Cc1cn(C2[Se][C@H](CO)[C@@H](O)[C@@H]2O)c(=O)[nH]c1=O (stereo partly drawn)	> 100 µM	> 100 µM	> 100 µM	> 100 µM	> 100 µM	> 100 µM	
O=c1[nH]c(=O)n(C2[Se][C@H](CO)[C@@H](O)[C@@H]2O)cc1Cl (stereo partly drawn)	> 100 µM	> 100 µM	> 100 µM	> 100 µM	> 100 µM	> 100 µM	
O=c1[nH]c(=O)n(C2[Se][C@H](CO)[C@@H](O)[C@@H]2F)cc1Br (stereo partly drawn)	> 100 µM	> 100 µM	> 100 µM	> 100 µM	> 100 µM	> 100 µM	
O=c1ccn(C2[Se][C@H](CO)[C@@H](O)[C@@H]2O)c(=O)[nH]1 (stereo partly drawn)	> 100 µM	> 100 µM	> 100 µM	> 100 µM	> 100 µM	> 100 µM	
[N-]=[N+]=N[C@@H]1C(n2ccc(N)nc2=O)[Se][C@H](CO)[C@H]1O (single isomer, unassigned; (+))	80.1 µM	62.3 µM	75.1 µM	78.4 µM	78.3 µM	85.2 µM	
Cc1cn(C2[Se][C@H](CO)[C@@H](O)[C@@H]2N=[N+]=[N-])c(=O)[nH]c1=O (single isomer, unassigned; (+))	> 100 µM	> 100 µM	> 100 µM	> 100 µM	> 100 µM	> 100 µM	
Nc1ccn([C@@H]2O[C@H](CO)[C@@H](O)[C@@H]2O)c(=O)n1 [CYTARABINE]						0.15 µM	
O=c1[nH]c(=O)n(C2[Se][C@H](CO)[C@@H](O)[C@@H]2F)cc1Cl (single isomer, unassigned; (+))	82.1 µM	> 100 µM	> 100 µM	77.1 µM	80.2 µM	76.3 µM	
O=c1[nH]c(=O)n(C2[Se][C@H](CO)[C@@H](O)[C@@H]2O)cc1Br (stereo partly drawn)	> 100 µM	> 100 µM	> 100 µM	> 100 µM	> 100 µM	> 100 µM	
O=c1[nH]c(=O)n(C2[Se][C@H](CO)[C@@H](O)[C@@H]2O)cc1I (stereo partly drawn)	> 100 µM	> 100 µM	> 100 µM	> 100 µM	> 100 µM	> 100 µM	
